Screening data: PubChem, Sanford-Burnham Center for Chemical Genomics
APJ ag: agonists of human APJ apelin receptor; P35414; 330,000 tested, 0.11% active; CHO-K1 APJ PathHunter beta-arrestin, luminescence; 0% DMSO wells, 100% apelin; activation, % at 20 µM;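 active = activation more than six SD over the plate average, tested at 20 µM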
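system = engineered CHO-K1 APJ arrestin reporter cells | input = 1000 cells per well | timing = overnight seeding, 90 min compound at 25 °C, 1 h detection | measured by = enzyme-fragment complementation luminescence | read-out = beta-arrestin recruitment to APJ as agonist activity, luminescent signal | control set = negative DMSO alone, positive Apelin-13 at 10 nM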
CCR6 antagonist: CCR6 (human) receptor antagonism; P51684; CHO-K1 CCR6 PathHunter beta-arrestin, luminescence, CCL20-stimulated; inhibition, % at 20 µM; 340,000 tested, 0.49% active; AID 493098;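 active = compounds whose inhibition of the agonist-driven luminescence signal at 20 µM reaches about 50%, limit read from the data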;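 note: cells stimulated with CCL20 at 14 nM final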
EBI2 antag: antagonists of human EBI2 receptor. EBI2 beta-arrestin recruitment, luminescence, 7a,25-OHC stimulated. inhibition, % at 5 µM. 360,000 tested, 0.81% active. AID 651636; in the data active = inhibition above about 38%;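 note: enzyme fragment complementation signal reports receptor beta-arrestin coupling in cells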
CXCR6 block: inhibitors of human CXCR6 receptor; O00574; CHO-K1 PathHunter CXCR6 beta-arrestin, luminescence; inhibition, % at 20 µM; 360,000 tested, 0.36% active; in the data active = inhibition above about 34%, passing the limit was not always enough;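 note: antagonist mode with CXCL16 agonist at 10 nM final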
Target sequence (O00574 whole entry, looked up): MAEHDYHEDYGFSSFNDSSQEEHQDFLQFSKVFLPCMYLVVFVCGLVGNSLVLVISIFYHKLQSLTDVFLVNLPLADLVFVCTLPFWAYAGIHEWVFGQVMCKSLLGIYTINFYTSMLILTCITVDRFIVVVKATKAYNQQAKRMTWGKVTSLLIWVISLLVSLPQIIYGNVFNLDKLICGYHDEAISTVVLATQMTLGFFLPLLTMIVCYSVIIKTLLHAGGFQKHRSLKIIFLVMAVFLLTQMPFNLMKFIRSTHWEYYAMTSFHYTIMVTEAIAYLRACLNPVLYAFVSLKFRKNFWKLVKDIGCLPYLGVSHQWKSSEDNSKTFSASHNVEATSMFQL
APJ antag: APJ receptor antagonism; P35414; CHO-K1 APJ beta-arrestin complementation, luminescence; inhibition, % at 20 µM; 330,000 tested, 0.32% active; AID 2521;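 active = inhibition above about 40% at 20 µM, limit read from the data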;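 note: cells challenged with 10 nM apelin-13 agonist together with compound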
EBI2 antag conf: EBI2 (human) antagonism, single concentration confirmation; shares compounds with EBI2 antag; EBI2 beta-arrestin luminescence, 7a,25-OHC antagonism; inhibition, % at 5 µM; 2,400 tested, 29% active; AID 651997;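 active = inhibition of at least 50%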
EBI2 agonist: EBI2 agonism counter-screen. activation, % at 5 µM. shares compounds with EBI2 antag. EBI2-expressing cells, agonist mode, luminescence, 60 min; 0% vehicle, 100% 7α,25-dihydroxycholesterol control. 2,400 tested, under 10 active;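 active = activation of at least 50%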
bGal cs: inhibits E. coli beta-galactosidase, counter-screen for EBI2 antagonists; AID 652176; shares compounds with EBI2 antag; 2,400 tested, 1% active; purified beta-galactosidase, luminescent Galacton Star, 15 min; inhibition, % at 5 µM;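 active = replicate-average signal at least 3 plate SD below neutral wells, shown as high inhibition, flagging enzyme-inhibiting false positives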;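 note: higher means stronger loss of beta-gal luminescence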
Hits are given with their value; 0 = inactive; - = no result given. The list is not random: actives were taken first. Their share in the collection is about 1.5%.

SMILES | APJ ag | CCR6 antagonist | EBI2 antag | CXCR6 block | APJ antag | EBI2 antag conf | EBI2 agonist | bGal cs
Cc1nn(Cc2ccc(Cl)cc2Cl)c(C)c1NC(=O)c1ccc(COc2cc(Cl)ccc2Cl)o1 | 0 | 0 | 47.4 | 0 | 0 | 0 | 0 | 0
CN1C=CC(C(C(N)=O)c2ccccc2)c2ccccc21 (stereo not drawn) | - | - | 0 | 0 | - | - | - | -
CCOc1ccc(OCC(O)CN2CCN(S(=O)(=O)c3cccc(C(F)(F)F)c3)CC2)cc1 (stereo not drawn) | - | 0 | 77 | 0 | - | 0 | 0 | 0
Cc1nc(N2CCC(C)CC2)c2c(C)c(C(=O)Nc3ccccc3C(F)(F)F)sc2n1 | 0 | 0 | 45 | 0 | 0 | 0 | 0 | 0
CN(C)c1ccc(/C=N/NC(=S)NCc2ccccc2)cc1 | 0 | 0 | 49 | 0 | 0 | 0 | 0 | 0
CCCCCCCCC(c1nc2ccccc2[nH]1)N1CCN=C(c2ccccc2)C1=O (stereo not drawn) | - | - | 0 | 0 | - | - | - | -
Cc1cccc(NC(=O)CCC(=O)N/N=C/c2cc([N+](=O)[O-])ccc2O)c1 | 0 | 0 | 0 | 0 | 0 | - | - | -
COc1ccc(CCN2C(=O)C(Oc3ccccc3C)C2c2ccc3c(c2)OCO3)cc1 (stereo not drawn) | 0 | 0 | 55 | 0 | 0 | 0 | 0 | 0
C#CCN1Cc2ccccc2Oc2cc(Br)ccc2S1(=O)=O | - | 0 | 0 | 0 | - | - | - | -
O=C(C(=O)N1CCC(Cc2ccccc2)CC1)c1ccccc1Br | - | - | 0 | - | - | - | - | -
CC(C)CNC(=O)C1(C)CCCN1C(=O)C(C)(C)Oc1ccc(Cl)cc1 (stereo not drawn) | - | - | 0 | 0 | - | - | - | -
O=S(=O)(CC(O)COc1ccc(Br)cc1)c1ccccc1 (stereo not drawn) | 0 | 0 | 45 | 0 | 0 | 0 | 0 | 0
CCc1cc2cc(C(=O)N3CCN(c4ccccc4)CC3)sc2s1 | 0 | 0 | 83 | 0 | 0 | 0 | 0 | 0
CC(=O)Nc1ccc(Nc2cc(C)nc3c(-c4ccc(Cl)cc4)c(C)nn23)cc1 | 0 | 0 | 45.7 | 0 | 0 | 0 | 0 | 0
S=C(NCCc1ccccc1)N1CCc2ccccc2C1 | 0 | 0 | 0 | 0 | 0 | - | - | -
O=C(Nc1ccccc1C(=O)O)c1cc(S(=O)(=O)N2CCCCC2)c(Cl)cc1Cl | 0 | 0 | 0 | 0 | 0 | - | - | -
O=C(COc1ccc(Cl)cc1)c1ccc(O)cc1O | 0 | 0 | 44 | 0 | 0 | 0 | 0 | 0
C#CCN(C[C@@H]1[C@@H](OC(=O)Nc2c(C)noc2C)[C@@H](OC(=O)Nc2c(C)noc2C)Cn2c(=O)n(CCCCCC)c(=O)n21)S(=O)(=O)c1ccc(C)cc1 | - | - | 0 | 0 | - | - | - | -
O=C(/C=C/c1ccc([N+](=O)[O-])cc1)N1CCN(S(=O)(=O)c2ccccc2)CC1 | 0 | 0 | 90 | 0 | 0 | 61 | 0 | 0
COc1ccccc1-c1cc(NC=O)c2ncc(-c3cccc(C(=O)N(C)C)c3)n2c1 | - | - | 75 | 0 | - | 0 | 0 | 0
Cc1ccc(C(=O)N(Cc2cccnc2)Cc2cc3cc(C)ccc3n3nnnc23)cc1 | 0 | 0 | 0 | 0 | 0 | - | - | -
CCc1cccc2c1NC(=O)C21N2CCCC2C(C(=O)c2ccc3ccccc3c2)C12C(=O)Nc1ccccc12 (stereo not drawn) | 0 | 0 | 55 | 0 | 0 | 0 | 0 | 0
O=C(CSc1ccc(Br)cc1)N1CCN(S(=O)(=O)c2ccccc2)CC1 | 0 | 0 | 90 | 0 | 0 | 67 | 0 | 0
CSCCC(NC(=O)c1ccccc1Br)C(=O)NNC(=O)c1ccncc1 (stereo not drawn) | 0 | 0 | 0 | 0 | 0 | - | - | -
CCOC(=O)CC1C(=O)NCCN1C(=S)NC(=O)c1ccc(C)c(Br)c1 (stereo not drawn) | - | - | 0 | 0 | - | - | - | -
O=C(/C=C/c1ccc(F)cc1)N1CCN(c2ncccn2)CC1 | 0 | 0 | 93 | 0 | 0 | 78 | 0 | 0
O=C(NCc1ccc(Cl)cc1)C1CCCN(C(=O)c2ccc(Cl)cc2)C1 (stereo not drawn) | 0 | 0 | 66 | 0 | 0 | 0 | 0 | 0
CS(=O)(=O)c1cc(C(=O)O)cc(NCc2ccccc2)c1Oc1ccccc1 | - | - | 0 | 0 | - | - | - | -
COc1ccc(CCNC(=O)COC(=O)c2cccs2)cc1 | 0 | 0 | 0 | 0 | 0 | - | - | -
CC(C)CC1Nc2ncnc(N3CCN(c4ccccc4)CC3)c2N(Cc2ccccc2)C1=O (stereo not drawn) | 0 | 0 | 0 | 0 | 0 | - | - | -
